These results are taken from ChEMBL document CHEMBL3621046, “Discovery of a potent enoyl-acyl carrier protein reductase (FabI) inhibitor suitable for antistaphylococcal agent” (Bioorg Med Chem Lett, 2015).

Values after ≈ are worked out from the molar mass of the structure shown.

Data set [1] in a line: Tmax in ICR mouse at 10 mg/kg, po after 5 mins to 6 hrs. The data set is classed as ADME, organism-based. As to conditions: in vivo.
The nature of data set [2]: AUC (0 to infinity) in ICR mouse at 10 mg/kg, iv after 5 mins to 6 hrs. The arrangement: dose 10 mg/kg, time infinity, route intravenous. Format: ADME, organism-based. As to conditions: in vivo.
Data set [3] in a line: Mean residence time in ICR mouse at 10 mg/kg, iv after 5 mins to 6 hrs. Format: ADME, organism-based. As to conditions: in vivo.
The nature of data set [4]: Terminal half life in ICR mouse at 10 mg/kg, po after 5 mins to 6 hrs. The data set is classed as ADME, organism-based. Particulars: in vivo, read-out: beta t1/2.
Data set [5] can be described thus: Oral bioavailability in ICR mouse at 10 mg/kg after 5 mins to 6 hrs. Particulars: in vivo. The data set is classed as ADME, organism-based.
In data set [6] the target is T1, Enoyl-[acyl-carrier-protein] reductase [NADPH] FabI (Staphylococcus aureus, UniProt Q6GI75).
T1 sequence (Q6GI75 whole entry): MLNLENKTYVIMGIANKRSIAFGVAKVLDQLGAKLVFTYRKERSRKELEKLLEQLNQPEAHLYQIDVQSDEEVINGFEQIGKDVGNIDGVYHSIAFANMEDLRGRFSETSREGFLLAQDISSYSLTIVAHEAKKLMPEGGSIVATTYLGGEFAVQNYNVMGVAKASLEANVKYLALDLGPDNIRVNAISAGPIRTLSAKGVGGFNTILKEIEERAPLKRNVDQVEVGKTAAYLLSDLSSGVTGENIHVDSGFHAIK
Kind of data set: Inhibition of Staphylococcus aureus FabI assessed as reduction in inhibition of reduction of trans-2-octenoyl N-acetylcysteamine substrate by spectrophotometry.

For data set [7], the system named is Staphylococcus aureus. Kind of data set: Antibacterial activity against Staphylococcus aureus incubated for 18 hrs by agar dilution method. The data set is classed as functional. For orientation: In agar dilution the substance is mixed into plates at graded concentrations.
The nature of data set [8]: Clearance in ICR mouse at 10 mg/kg, iv after 5 mins to 6 hrs. Format: ADME, organism-based. Particulars: in vivo.
A short description of data set [9]: AUClast in ICR mouse at 10 mg/kg, po after 5 mins to 6 hrs. Particulars: in vivo. The arrangement: dose 10 mg/kg, time upper 6 hr, time lower 0.083 hr, route oral. The data set is classed as ADME, organism-based.
The nature of data set [10]: Volume of distribution at steady state in ICR mouse at 10 mg/kg, iv after 5 mins to 6 hrs. Format: ADME, organism-based. Particulars: in vivo, read-out: Vdss.
The subject of data set [11] is Staphylococcus aureus. Kind of data set: Antibacterial activity against methicillin-resistant Staphylococcus aureus incubated for 18 hrs by agar dilution method. Format: functional. A digest of the protocol:
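Agar dilution. Strains were grown 18 h at 37 °C with shaking in Fleisch extract broth (beef extract 1%, peptone 1%, NaCl 0.3%, Na₂HPO₄ 0.2%, pH 7.4–7.5), then diluted 100-fold. Plates incubated 37 °C, 18 h. MIC is the lowest concentration preventing growth.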

Data set [12] is described as follows: Terminal half life in ICR mouse at 10 mg/kg, iv after 5 mins to 6 hrs. Particulars: in vivo, read-out: beta t1/2. The data set is classed as ADME, organism-based.
Data set [13] in a line: AUClast in ICR mouse at 10 mg/kg, iv after 5 mins to 6 hrs. Format: ADME, organism-based. The arrangement: time lower 0.083 hr, dose 10 mg/kg, time upper 6 hr, route intravenous. As to conditions: in vivo.
Data set [14] is described as follows: AUC (0 to infinity) in ICR mouse at 10 mg/kg, po after 5 mins to 6 hrs. The arrangement: dose 10 mg/kg, time infinity, route oral. Particulars: in vivo. The data set is classed as ADME, organism-based.
The nature of data set [15]: Cmax in ICR mouse at 10 mg/kg, po after 5 mins to 6 hrs. The arrangement: dose 10 mg/kg, route oral. The data set is classed as ADME, organism-based. As to conditions: in vivo.

What is called Tmax is the time from dosing to the highest level. For orientation: AUC(0-inf) means total exposure, with the tail of the curve extrapolated. A high value points to high exposure. One may read the MRT as the average time that molecules of a dose stay in the body. One may read the bioavailability as dose-corrected exposure relative to a reference, in per cent. For orientation: IC50 means the midpoint of a concentration-inhibition curve. As a reminder, the MIC is the least concentration at which growth counts as inhibited. A higher MIC goes with a less susceptible organism. What is called clearance is a measure of how efficiently the substance is removed, as volume per time. A lower clearance goes with inefficient removal. One may read the AUC(0-t) as exposure summed from dosing to a finite time, without extrapolation to infinity. Read a low AUC(0-t) as low exposure. By Cmax is commonly meant the maximum level reached in the sampled fluid or tissue.

For `Cc1ccc(Oc2cn(C)c(COc3ccccc3)cc2=O)c(C)c1`, the Tmax in [1] was 5 min. Also, the AUC(0-inf) in data set [2] was 5920 ng·h/mL; in data set [14], 2490 ng·h/mL. The molecule also showed an MRT in data set [3] of 36.5 min. The half-life is 33.9 min in data set [4] and 47.9 min in data set [12]. In data set [5], the bioavailability turned out to be 41.9%. In addition, in data set [6], the half-maximal inhibitory concentration (IC50) worked out at 80 nM. Besides, the minimum inhibitory concentration (MIC) against Staphylococcus aureus [7] and with Staphylococcus aureus [11] was 0.049 µg/mL (≈ 0.146 µM) each time. The molecule further returned a clearance in [8] of 28.1 mL/min/kg. Moreover, the area under the curve AUC(0-t) in [9] is 2480 ng·h/mL; in [13] it was 5910 ng·h/mL. Further, in [10], the Vd was determined as 1.03 L/kg. Also, the highest level in data set [15] (Cmax) was 4040 ng/mL.
